Laboratory results from ChEMBL document CHEMBL1132585, “New N-(pyridin-4-yl)-(indol-3-yl)acetamides and propanamides as antiallergic agents” (J Med Chem, 1999).
Activity calls are given as the source filed them. The calls are words filed in the database; no cut-off is given here.

Tests used:
[1] = species on record: Rattus norvegicus; assay: Inhibition of histamine release in rat mast cells; format: functional, cell-based
[2] = species on record: Mus musculus; assay: Percent inhibition of anti-CD3 mAb stimulated interleukin-5 release from […] by 10 uM; format: functional
Outline: (§1)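 D10.G4.1 Th-2 cells (4 × 10⁴/well) in medium without Rat T-STIM for 3.5 h, then exposed to drug at 10 µM for 30 min and stimulated with anti-CD3 mAb (final 1:100) for 16 h. IL-4 or IL-5 content of the supernatant is read against solvent control. Mean of three experiments, each run in duplicate.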

[3] = species on record: Mus musculus; assay: Percent inhibition of anti-CD3 mAb stimulated interleukin-4 release from […] by 10 uM; format: functional; outline: as §1
[4] = species on record: Mus musculus; assay: Percent inhibition of anti-CD3 mAb stimulated interleukin-4 release from mice splenocytes by 10 uM compound; format: functional
[5] = species on record: Mus musculus; assay: Compound was evaluated for IL 4 production inhibition from mice splenocytes stimulated by anti-CD3 mAb; format: functional
Outline: (§2)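 Th-2 clone D10.G4.1, restimulated with conalbumin (100 µg/mL) plus mitomycin C-treated AKR/J splenocytes as antigen-presenting cells, thawed and grown 3 days with Rat T-STIM. Cells at 4 × 10⁴/well, 3.5 h without T-STIM, drug 30 min (DMSO ≤0.1%). Stimulated with anti-CD3 mAb (final 1:100) for 16 h; IL-4 or IL-5 measured in supernatant. IC50 estimated over a concentration range.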

[6] = species on record: Mus musculus; assay: Compound was evaluated for IL 5 production inhibition from mice splenocytes stimulated by anti-CD3 mAb; format: functional; outline: as §2
[7] = species on record: Rattus norvegicus; assay: Inhibition of tetraethylammonium chloride(TEA)-induced acetylcholine hyperactivity in rat tracheal segments by the compound.; format: functional; conditions: Trachea
Outline: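 Male Wistar rat tracheal rings in Krebs-Henseleit at 37 °C, 1 g preload, isotonic. Acetylcholine cumulative curves run alone, with TEA (10 mM, 30 min), and with drug (30 min before TEA) plus TEA. Percent inhibition of hyperreactivity taken from contraction at 100 µM acetylcholine, 3-5 preparations; screening at 30 µM, and IC50 by regression from 3-4 concentrations if inhibition exceeds 50%.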

[8] = system: Cavia porcellus; assay: Inhibition of Late Phase Eosinophilia in Bronchoalveolar Lavage (BAL) of Guinea Pigs 2 hr after intraperitoneal administration at a dose of 10 mg/kg.; format: functional; conditions: ip
Outline: (§3)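 Male Dunkin-Hartley guinea pigs sensitized ip with OVA 20 µg + Al(OH)₃ 20 mg on two consecutive days; 14 days later mepyramine 10 mg/kg ip given before aerosol OVA challenge (5 mg/mL nebulized). Drug given ip or by oral gavage 2 h before or 4 h after challenge.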

[9] = system: Cavia porcellus; assay: Inhibition of Late Phase Eosinophilia in Bronchoalveolar Lavage (BAL) of Guinea Pigs 2 hr after peroral administration at a dose of 30 mg/kg.; format: functional; conditions: route oral; outline: as §3
[10] = system: Rattus norvegicus; assay: Compound was evaluated in vivo for inhibition of Ovalbumin induced rhinitis in anesthetized rats 60 min after peroral administration.; format: functional; conditions: po, 1 h, read-out: ID50 (the source's name)
Outline: (§4)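 Male Brown Norway rats sensitized ip with OVA 0.5 mg/kg + Al(OH)₃ 7.5 mg/kg, used on day 20-21 under thiopental (50 mg/kg ip). Nasal cavity perfused with PBS; drug given by 30 min topical perfusion in PBS, iv 30 min or po 60 min before OVA challenge.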

[11] = system: Cavia porcellus; assay: Inhibition of Late Phase Eosinophilia in Bronchoalveolar Lavage (BAL) of Guinea Pigs 4 hr after intraperitoneal administration at a dose 5 mg/kg.; format: functional; conditions: ip; outline: as §3
[12] = species on record: Cavia porcellus; assay: Inhibition of Carbachol-induced contraction of guinea pig trachea by the compound at a concentration of 100 uM.; format: functional
Outline: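 Guinea pig tracheal spirals in Tyrode solution at 37 °C, carbogen, isotonic 2 g preload. Contracted with carbachol 0.164 µM until stable; after isoprenaline relaxation and washout, carbachol re-applied and test compound added cumulatively. Relaxation calculated as a percentage at each concentration.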

[13] = system: Rattus norvegicus; assay: Compound was evaluated in vivo for inhibition of Ovalbumin induced rhinitis in anesthetized rats 30 min after intravenous administration.; format: functional; conditions: 0.5 h, read-out: ID50 (the source's name); outline: as §4
[14] = system: Rattus norvegicus; assay: Compound was evaluated in vivo for inhibition of Ovalbumin induced rhinitis in anesthetized rats after topical administration (nasal perfusion).; format: functional, organism-based; outline: as §4
[15] = system: Cavia porcellus; assay: Inhibition of Late Phase Eosinophilia in Bronchoalveolar Lavage (BAL) of Guinea Pigs 4 hr after peroral administration at a dose of 30 mg/kg.; format: functional; conditions: route oral; outline: as §3
[16] = species on record: Mus musculus; assay: Compound was evaluated for IL 5 production inhibitio from mice splenocytes stimulated by anti-CD3 mAb; format: functional; outline: as §2

Row | Compound | IC50 [1] | inhibition at 10 µM [2] | inhibition [3] | inhibition at 10 µM [4] | further results
1 | COc1ccc2c(c1)c(CC(=O)Nc1ccncc1)c(C)n2Cc1ccc(F)cc1 | 5000 nM | 22% | inactive |  | 
2 | COc1ccc2c(c1)c(CC(=O)Nc1ccncc1)cn2Cc1ccccc1 | 2800 nM | 38% |  | 33% | 
3 | COc1ccc2c(CC(=O)Nc3ccncc3)cn(Cc3ccc(F)cc3)c2c1 | 330 nM | 76% |  | 51% | IC50 [5]: 9800 nM; IC50 [6]: 2280 nM
4 | Cc1[nH]c2ccc(Cl)cc2c1CC(=O)Nc1ccncc1 | > 10000 nM |  | inactive |  | 
5 | O=C(CCCc1cn(Cc2ccc(F)cc2)c2ccccc12)Nc1ccncc1 | 510 nM | 42% |  | 31% | 
6 | COc1ccc2[nH]cc(CC(=O)Nc3ccncc3)c2c1 | > 10000 nM |  | inactive |  | 
7 | Cc1c(CC(=O)Nc2ccncc2)c2cc(F)ccc2n1Cc1ccccc1 | 480 nM | 41% | inactive |  | 
8 | COc1ccc2c(c1)c(CCC(=O)Nc1ccncc1)cn2Cc1ccc(F)cc1 |  |  | inactive |  | 
9 | COc1ccc(CCN(C)CCCC(C#N)(c2ccc(OC)c(OC)c2)C(C)C)cc1OC (stereo not given) [VERAPAMIL] |  |  |  |  | IC50 [7]: 1300 nM
10 | COc1ccc(CCN2CCC(Nc3nc4ccccc4n3Cc3ccc(F)cc3)CC2)cc1 [ASTEMIZOLE] | 6500 nM | 74% |  | 66% | IC50 [5]: 8000 nM; IC50 [6]: 3300 nM
11 | COc1ccc2c(c1)c(CC(=O)Nc1ccncc1)cn2-c1ccc(F)cc1 |  | 22% |  | 24% | 
12 | COc1ccc2c(c1)c(CCC(=O)Nc1ccncc1)cn2Cc1ccccc1 | 3900 nM |  | inactive |  | 
13 | Cc1[nH]c2ccc(F)cc2c1CC(=O)Nc1ccncc1 | 10100 nM |  | inactive |  | 
14 | O=C(Cc1cn(Cc2ccc(F)cc2)c2ccccc12)Nc1ccncc1 | 16 nM | 100% |  | 63% | IC50 [5]: 8000 nM; IC50 [7]: 21 nM; inhibition in vivo at 10 mg/kg [8]: 59%; inhibition in vivo at 30 mg/kg [9]: 35%; ED50 [10]: 0.46 mg/kg; IC50 [6]: 1500 nM; inhibition in vivo at 5 mg/kg [11]: 41%; inhibition at 100 µM [12]: 36%; ED50 [13]: 0.005 mg/kg; IC50 [14]: 250 nM; inhibition in vivo at 30 mg/kg [15]: 28%
15 | O=C(Cc1cn(-c2ccc(F)cc2)c2ccccc12)Nc1ccncc1 | 302 nM | 48% |  | 31% | 
16 | Cc1c(CC(=O)Nc2ccncc2)c2cc(C(C)C)ccc2n1Cc1ccccc1 | 7540 nM | 34% | inactive |  | 
17 | CC(C)c1ccc2c(c1)c(CC(=O)Nc1ccncc1)cn2Cc1ccc(F)cc1 |  | 23% | inactive |  | 
18 | O=C(Cc1cn(-c2ccc(F)cc2)c2ccc(F)cc12)Nc1ccncc1 |  | 71% |  | 51% | IC50 [5]: 9700 nM; IC50 [6]: 4560 nM
19 | COc1ccc2[nH]c(C)c(CC(=O)Nc3ccncc3)c2c1 |  |  | inactive |  | 
20 | O=C(Cc1c[nH]c2ccc(Cl)cc12)Nc1ccncc1 | 4500 nM |  | inactive |  | 
21 | O=C(CCc1cn(Cc2ccccc2)c2ccc(Cl)cc12)Nc1ccncc1 | 740 nM |  | inactive |  | 
22 | CC(C)c1ccc2c(c1)c(CCC(=O)Nc1ccncc1)cn2Cc1ccc(F)cc1 | 5340 nM |  | inactive |  | 
23 | O=C(Cc1c[nH]c2ccc(F)cc12)Nc1ccncc1 | > 10000 nM |  | inactive |  | 

Row | Compound | IC50 [1] | inhibition at 10 µM [2] | inhibition [3] | inhibition at 10 µM [4] | further results
24 | O=C(CCc1cn(Cc2ccc(F)cc2)c2ccc(F)cc12)Nc1ccncc1 | 380 nM | 37% | inactive |  | 
25 | O=C(CCc1cn(Cc2ccc(F)cc2)c2ccc(Cl)cc12)Nc1ccncc1 | 1300 nM | 41% | inactive |  | 
26 | O=C(CCc1c[nH]c2ccc(F)cc12)Nc1ccncc1 | 2210 nM | 25% | inactive |  | 
27 | Cc1c(CC(=O)Nc2ccncc2)c2cc(Cl)ccc2n1Cc1ccc(F)cc1 |  | 26% |  | 28% | 
28 | C[C@@H]1C[C@H]2[C@@H]3CCC4=CC(=O)C=C[C@]4(C)[C@@]3(F)[C@@H](O)C[C@]2(C)[C@@]1(O)C(=O)CO [DEXAMETHASONE] |  |  |  |  | IC50 [16]: 3.5 nM; IC50 [5]: 4.7 nM
29 | CC(C)c1ccc2[nH]cc(CCC(=O)Nc3ccncc3)c2c1 | 3120 nM | 28% | inactive |  | 
30 | Cc1[nH]c2ccc(C(C)C)cc2c1CC(=O)Nc1ccncc1 | 2800 nM |  | inactive |  | 
31 | CC(C)(C)c1ccc(C(O)CCCN2CCC(C(O)(c3ccccc3)c3ccccc3)CC2)cc1 (stereo not given) [TERFENADINE] |  |  |  |  | IC50 [16]: 3960 nM; IC50 [5]: 4950 nM
32 | O=C(CCc1cn(Cc2ccc(F)cc2)c2ccccc12)Nc1ccncc1 | 220 nM | 22% |  | 2.9% | 
33 | O=C(Cc1cn(Cc2ccc(F)cc2)c2cc(O)ccc12)Nc1ccncc1 | 940 nM | 37% |  | 29% | 
34 | O=C(CCc1c[nH]c2ccc(Cl)cc12)Nc1ccncc1 | 1460 nM | 25% |  | 26% | 
35 | O=C(Cc1cn(Cc2ccccc2)c2ccc(Cl)cc12)Nc1ccncc1 |  | 49% |  | 39% | 
36 | O=C(Cc1cn(Cc2ccc(F)cc2)c2ccc(F)cc12)Nc1ccncc1 |  | 43% | inactive |  | 
37 | COc1ccc(CN(CCN(C)C)c2ccccn2)cc1 [PYRILAMINE] |  |  |  |  | IC50 [14]: 7410 nM
38 | Cc1c(CC(=O)Nc2ccncc2)c2cc(F)ccc2n1Cc1ccc(F)cc1 | 400 nM | 61% |  | 49% | IC50 [5]: 10200 nM; IC50 [6]: 7870 nM
39 | O=C(Cc1cn(Cc2ccc(F)cc2)c2ccc(Cl)cc12)Nc1ccncc1 | 230 nM | 54% | inactive |  | IC50 [5]: > 10000 nM; IC50 [6]: 8800 nM
40 | O=C(CCc1cn(Cc2ccccc2)c2ccc(F)cc12)Nc1ccncc1 | 420 nM | 42% |  | 27% | 
41 | CC(C)c1ccc2c(c1)c(CCC(=O)Nc1ccncc1)cn2Cc1ccccc1 | 6000 nM | 25% | inactive |  | 
42 | O=C(Cc1cn(Cc2ccccc2)c2ccc(F)cc12)Nc1ccncc1 | 60 nM | 48% | inactive |  | 
43 | CC(C)c1ccc2[nH]cc(CC(=O)Nc3ccncc3)c2c1 | 4920 nM | 29% |  | 33% | 
44 | Cc1c(CC(=O)Nc2ccncc2)c2cc(C(C)C)ccc2n1Cc1ccc(F)cc1 | 6900 nM |  | inactive |  | 
45 | COc1ccc2[nH]cc(CCC(=O)Nc3ccncc3)c2c1 |  | 26% | inactive |  | 
46 | c1ccc(CN(CC2=NCCN2)c2ccccc2)cc1 [ANTAZOLINE] |  |  |  |  | IC50 [14]: 1260 nM
